Laboratory results taken from ChEMBL document CHEMBL1154356, “1-Peptidyl-2-arachidonoyl-3-stearoyl-sn-glyceride: an immunologically active lipopeptide from goat serum (Capra hircus) is an endogenous damage-associated molecular pattern” (J Nat Prod, 2009).
Calls of active or inactive are those of the source. The rule behind the calls is not given here. Where a SMILES comes first, the peptide text is derived from it. The star is where a group is joined. X1 = CCCCC/C=C\C/C=C\C/C=C\C/C=C\CCCC(=O)O[C@@H](COC(=O)CCCCCCCCCCCCCCCCC)CO*

Experiments:
Fibroblast [1] = assay: Induction of IL33 expression in human fibroblasts at 12.5 ng/ml after 24 hrs by SYBR Green PCR relative to untreated control; format: functional, cell-based
Fibroblast [2] = assay: Induction of IL8 secretion in human fibroblasts after 24 hrs by ELISA relative to untreated control; format: functional
Method in brief: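 Primary human fibroblasts were cultured in complete DMEM with synthetic compound across a dose range that included 0.3–3 ng/mL, for 24 h. Supernatants were stored at -80 °C. IL-8 was measured by sandwich ELISA: plates coated with anti-human IL-8 overnight at 4 °C, blocked 60 min at room temperature, sample 2 h, detection antibody 30 min, avidin-HRP 30 min, then TMB substrate.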

Fibroblast [3] = assay: Immunomodulatory effect in human fibroblasts assessed as induction of IL6 mRNA expression at 5 ng/ml after 24 hrs by SYBR Green PCR relative to beta-actin control; format: functional
Method in brief: (§1)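 Normal primary human fibroblasts were grown in DMEM with 10% FBS and 1× penicillin/streptomycin at 37 °C and 5% CO2. Cells were treated for 24 h with synthetic compound or with purified natural material diluted 1:100. Total RNA was extracted, and 2.0 µg was reverse-transcribed for transcript quantitation. Expression was normalised to β-actin.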

Fibroblast [4] = assay: Induction of IL8 expression in human fibroblasts at 12.5 ng/ml after 24 hrs by SYBR Green PCR relative to untreated control; format: functional, cell-based
Fibroblast [5] = assay: Induction of IL18 expression in human fibroblasts at 12.5 ng/ml after 24 hrs by SYBR Green PCR relative to untreated control; format: functional
[6] = Toxicity in human fibroblasts assessed as decrease in IL8 mRNA expression after 24 hrs by SYBR Green PCR relative to untreated control; format: cell-based; settings: fibroblast; method in brief: as §1
Fibroblast [7] = assay: Immunomodulatory effect in human fibroblasts assessed as induction of MCP1 mRNA expression at 1:100 dilution after 24 hrs by SYBR Green PCR relative to beta-actin control; format: functional; method in brief: as §1
Fibroblast [8] = assay: Immunomodulatory effect in human fibroblasts assessed as induction of MIP-1alpha mRNA expression at 3 ng/ml after 24 hrs by SYBR Green PCR relative to beta-actin control; format: functional; method in brief: as §1
Fibroblast [9] = assay: Induction of IL6 expression in human fibroblasts at 12.5 ng/ml after 24 hrs by SYBR Green PCR relative to untreated control; format: functional, cell-based
Fibroblast [10] = assay: Immunomodulatory effect in human fibroblasts assessed as induction of MCP1 mRNA expression at 3 ng/ml after 24 hrs by SYBR Green PCR relative to beta-actin control; format: functional; method in brief: as §1
Fibroblast [11] = assay: Immunomodulatory effect in human fibroblasts assessed as induction of IL6 mRNA expression at 1:100 dilution after 24 hrs by SYBR Green PCR relative to beta-actin control; format: functional; method in brief: as §1
Fibroblast [12] = assay: Induction of IL1-beta expression in human fibroblasts at 12.5 ng/ml after 24 hrs by SYBR Green PCR relative to untreated control; format: functional, cell-based
Fibroblast [13] = assay: Immunomodulatory effect in human fibroblasts assessed as induction of IL8 mRNA expression at 3 ng/ml after 24 hrs by SYBR Green PCR relative to untreated control; format: functional; method in brief: as §1
Fibroblast [14] = assay: Immunomodulatory effect in human fibroblasts assessed as induction of MIP-1alpha mRNA expression at 1:100 dilution after 24 hrs by SYBR Green PCR relative to beta-actin control; format: functional; method in brief: as §1

## CCCCC/C=C\C/C=C\C/C=C\C/C=C\CCCC(=O)O[C@@H](COC(=O)CCCCCCCCCCCCCCCCC)COC(=O)[C@@H](NC(=O)CNC(=O)[C@@H](NC(=O)[C@H](CS)NC(=O)[C@H](CC(=O)O)NC(=O)[C@H](CCCCN)NC(=O)[C@H](CCC(N)=O)NC(=O)[C@H](CCC(=O)O)NC(=O)[C@H](CCCCN)NC(=O)[C@H](CO)NC(=O)[C@@H](NC(=O)[C@H](Cc1ccc(O)cc1)NC(=O)CNC(=O)[C@H](CCCCN)NC(=O)[C@H](CC(=O)O)NC(=O)[C@H](Cc1ccc(O)cc1)NC(=O)[C@H](CC(C)C)NC(=O)[C@H](C)NC(C)=O)[C@@H](C)O)C(C)C)[C@@H](C)CC (Ac-ALYDKGYTSKEQKDCVGI-X1)
Fibroblast [1]
  Activity: Active
Fibroblast [2]
  Activity: Dose-dependent effect
  EC99: 0.003 µg/mL
Fibroblast [3]
  Activity: 20%
Fibroblast [4]
  Activity: inactive
Fibroblast [5]
  Activity: 20%
[6]
  Activity: Dose-dependent effect
Fibroblast [7]
  fold change (FC): 3
Fibroblast [8]
  Activity: 15%
Fibroblast [9]
  Activity: inactive
Fibroblast [10]
  fold change (FC): 3
Fibroblast [11]
  Activity: 40%
Fibroblast [12]
  Activity: inactive
Fibroblast [13]
  fold change (FC): 5
Fibroblast [14]
  Activity: 15%
